An excerpt weighted towards active compounds, which were near 2.4% of everything screened.
LGR2 inh – inhibitors of bursicon-induced Drosophila LGR2 receptor cAMP signaling. HEK293 LGR2, CRE-luciferase, bursicon-stimulated, 4 h. inhibition, % at 9.99 µM. 380,000 tested, 0.35% active;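 active = drop in luminescence signal, shown as inhibition above about 50% in the replicate tests, limit read from the data, passing the limit was not always enough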;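 also: agonist challenge used bursicon conditioned medium at about half maximal strength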
rRNA inh HTS – inhibits bacterial ribosomal RNA function over humanized ribosomes. E. coli WT GFP vs humanized-ribosome RFP mutants, fluorescence, 24 h; stronger effect = lower value; DMSO median 0, no signal -100. GFP signal change (wild-type ribosome), % (test concentration not listed). 350,000 tested, 1.6% active. AID 720706;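 active = significant combined selectivity score with lowered wild-type GFP, culture density cut under 30%, mutant RFP and density less affected; inactive = any of these conditions unmet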
EWS-Fli inh – inhibitors of EWS/Fli oncoprotein transcriptional activity; A673 NR0B1-luciferase reporter, viability-normalised; inhibition, % at 12.6 µM; 350,000 tested, 0.67% active; AID 651661;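 active = mean inhibition of at least 50% after viability correction, with every replicate also passing that limit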;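 also: firefly luciferase signal divided by Alamar Blue viability fluorescence both relative to DMSO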
E-sel inducer – E-selectin induction on HUVECs | AID 686992 | activation, % at 7.58 µM | HUVEC E-selectin immunofluorescence imaging; normalized: neutral wells 0, TNF-alpha wells 100 | 260,000 tested, 0.37% active | P16581;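 active = mean E-selectin-positive cell signal at least 10% of the positive control, reached in at least 60% of replicates, without over 20% cell loss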
Target sequence (P16581 whole entry, looked up): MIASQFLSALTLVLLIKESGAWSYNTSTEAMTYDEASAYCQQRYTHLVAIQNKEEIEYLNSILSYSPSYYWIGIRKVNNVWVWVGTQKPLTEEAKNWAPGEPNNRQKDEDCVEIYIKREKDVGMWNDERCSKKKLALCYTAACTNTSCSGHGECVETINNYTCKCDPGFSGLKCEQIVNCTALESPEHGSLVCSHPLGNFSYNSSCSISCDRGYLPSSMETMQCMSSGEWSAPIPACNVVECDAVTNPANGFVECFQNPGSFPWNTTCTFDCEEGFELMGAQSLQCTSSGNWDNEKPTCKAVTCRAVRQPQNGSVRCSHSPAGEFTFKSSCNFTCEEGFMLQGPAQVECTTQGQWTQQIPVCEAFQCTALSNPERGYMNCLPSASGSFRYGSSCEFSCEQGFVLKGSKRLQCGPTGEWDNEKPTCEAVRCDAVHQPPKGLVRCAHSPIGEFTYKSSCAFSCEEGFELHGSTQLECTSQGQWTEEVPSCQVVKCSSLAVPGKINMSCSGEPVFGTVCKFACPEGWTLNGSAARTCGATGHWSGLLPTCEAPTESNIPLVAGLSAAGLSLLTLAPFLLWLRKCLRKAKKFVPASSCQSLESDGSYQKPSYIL
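Test system: HUVEC; input: 3,000 HUVEC/well; measured by: immunofluorescence imaging; read-out: % PE-positive cells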
The depositor's hits bear a star; x = no result given.

SMILES	LGR2 inh	rRNA inh HTS	EWS-Fli inh	E-sel inducer
COc1cccc(/C=N/Nc2ccc([N+](=O)[O-])cn2)c1O	67*	-28	-27	2
CN(C)S(=O)(=O)Nc1ccc2c(c1)Cc1ccccc1-2	-31	-17	-19	x
O=C(Nc1ccc(F)cc1)N1CCCCN2[C@H](CO)[C@@H](c3ccc(C#Cc4ccccc4)cc3)[C@@H]2C1	1	4	7	-1
COc1ccccc1C#Cc1ccc2c(c1)[C@H]1[C@H](CCN1S(=O)(=O)c1ccc(C)cc1)[C@H](CO)N2	21	0	9	1
COc1ccc(OCc2cc(C(=O)N3CCSCC3)no2)c(Cl)c1	-60	-29*	x	0
CN1CCN(C(=O)C[C@@H]2CC[C@@H]3[C@H](COC[C@@H](O)CN3CC3CC3)O2)CC1	-25	3	-1	0
C=CCOc1c(Cl)cc(C(=S)N2CCCC2)cc1OCC	2	-8	58*	1
C(#Cc1ccccc1)C[N+]1(CC#Cc2ccccc2)CCCC1	-1	-44*	8	0
C[C@@H]1CN([C@@H](C)CO)C(=O)Cc2cc(NC(=O)NC3CCCCC3)ccc2O[C@H]1CN(C)Cc1ccc2c(c1)OCO2	-8	-7	x	8
COCc1cc(/C=N\NC(=O)COc2ccccc2)ccc1OC	-12	-27*	-11	0
O=C(c1cc(COc2ccc(F)cc2Cl)on1)N1CCSCC1	-74	-37*	x	x
C[C@@H]1CN([C@H](C)CO)C(=O)Cc2cc(NC(=O)NC3CCCCC3)ccc2O[C@H]1CN(C)S(=O)(=O)c1cn(C)cn1	1	3	-8	-11
C[C@@H]1CN([C@H](C)CO)C(=O)c2cc(NC(=O)Cc3ccccc3)ccc2O[C@H]1CN(C)C(=O)Nc1ccccc1	-10	5	-1	0
CC12CC3CC(C)(C1)CC(C(=O)NNC(=O)c1ccncc1)(C3)C2	-6	-12	-7	0
Nc1nn(S(=O)(=O)c2ccccc2)cc1-c1ccc([N+](=O)[O-])cc1	2	17	83*	x
COc1ccc(C(=O)N2CC(c3ccccc3)CC2=O)cc1 (stereo unspecified)	-13	16	5	83*
COc1cc(C(=O)c2cc3c(cc2C)OCO3)cc(OC)c1OC	-15	0	58*	0
COc1ccc(NC(=O)N(C)C[C@@H]2Oc3ccc(NC(=O)Cc4ccccc4)cc3C(=O)N([C@@H](C)CO)C[C@@H]2C)cc1	13	-1	3	0
C[C@@H]1CCCCO[C@H](CN(C)C)[C@H](C)CN([C@@H](C)CO)C(=O)c2cc(NS(=O)(=O)c3ccc(Cl)cc3)ccc2O1	-15	-2	10	0
Nc1nc(Sc2ccc([N+](=O)[O-])c3nonc23)c2[nH]cnc2n1	x	13	27	0
C[C@H](CO)N1C[C@H](C)[C@H](CN(C)CC2CCCCC2)OCCCC[C@H](C)Oc2ccc(NC(=O)Nc3cccc4ccccc34)cc2C1=O	-4	-21	92*	1
COc1ccc(S(=O)(=O)N[C@@H]2CC[C@@H](CCNC(=O)Cc3ccccn3)O[C@@H]2CO)cc1	-1	0	-2	0
CC(C)C#Cc1ccc2c(c1)O[C@H](CN(C)C(=O)C1CCCCC1)[C@H](C)CN([C@H](C)CO)S2(=O)=O	10	-4	5	0
C=CC(=O)N1C/C(=C/c2ccc(Cl)cc2)C(=O)/C(=C\c2ccc(Cl)cc2)C1	104*	-15	77*	-1
Oc1ccccc1C=Nc1cccc2ccccc12	0	2	43	0
SMILES	LGR2 inh	rRNA inh HTS	EWS-Fli inh	E-sel inducer
Cc1cc2ccccc2n1CCNC(=O)c1ccc(S(=O)(=O)N2CCCCC2)cc1	5	-1	9	93*
CC1(C)CC(N2CCOCC2)=CC(=[N+]2CCOCC2)C1	5	18	5	x
OC(c1cc(C(F)(F)F)nc2c(C(F)(F)F)cccc12)C1CCCCN1 (stereo unspecified)	70*	x	59*	0
O=C(NCC[C@@H]1CC[C@H](NS(=O)(=O)c2ccc(Oc3ccccc3)cc2)[C@H](CO)O1)C1CC1	-15	-3	5	0
O=C(Nc1ccc(Cl)c(Cl)c1)Nn1cnnc1	13	-22*	-5	x
CCOc1ccc(/C=N/NC(=O)c2cc(-c3cccn3C)n[nH]2)cc1	2	-26*	-2	x
CC(=O)NC(=S)Nc1ccc(-c2nc3ccc(C)cc3s2)cc1	-59	7	-71	x
O=C(C[C@@H]1C=C[C@H](NC(=O)C2CC2)[C@@H](CO)O1)NCCCN1CCOCC1	4	2	6	1
Cc1sc2ncn(CC(=O)Nc3ccccc3F)c(=O)c2c1-c1ccccc1	8	-28*	7	6
Cc1ccc(C(=O)NCCc2ccc(S(=O)(=O)N3CCCC3)cc2)cc1	12	-7	9	x
O=C(C1CCC1)N1CC(=O)N2[C@H](CO)[C@@H](c3ccc(C#Cc4cccc(F)c4)cc3)[C@@H]2C1	-4	-59	2	0
COc1cc(C(=O)Nc2nc(-c3cccs3)cs2)cc(OC)c1OC	59*	-30*	-57	x
